Data published in ChEMBL document CHEMBL1122501, “Potential antiatherosclerotic agents. 2. (Aralkylamino)- and (alkylamino) benzoic acid analogues of cetaben” (1983).

Experiments:
[1] = biological target: T1, Sterol O-acyltransferase 1 (Rattus norvegicus) (UniProt O70536); experiment: In vitro inhibitory activity against acyl coenzyme A:cholesterol acyltransferase (ACAT); design: concentration or dose not given beside the values; conditions: concentration not given here
T1 sequence (whole entry): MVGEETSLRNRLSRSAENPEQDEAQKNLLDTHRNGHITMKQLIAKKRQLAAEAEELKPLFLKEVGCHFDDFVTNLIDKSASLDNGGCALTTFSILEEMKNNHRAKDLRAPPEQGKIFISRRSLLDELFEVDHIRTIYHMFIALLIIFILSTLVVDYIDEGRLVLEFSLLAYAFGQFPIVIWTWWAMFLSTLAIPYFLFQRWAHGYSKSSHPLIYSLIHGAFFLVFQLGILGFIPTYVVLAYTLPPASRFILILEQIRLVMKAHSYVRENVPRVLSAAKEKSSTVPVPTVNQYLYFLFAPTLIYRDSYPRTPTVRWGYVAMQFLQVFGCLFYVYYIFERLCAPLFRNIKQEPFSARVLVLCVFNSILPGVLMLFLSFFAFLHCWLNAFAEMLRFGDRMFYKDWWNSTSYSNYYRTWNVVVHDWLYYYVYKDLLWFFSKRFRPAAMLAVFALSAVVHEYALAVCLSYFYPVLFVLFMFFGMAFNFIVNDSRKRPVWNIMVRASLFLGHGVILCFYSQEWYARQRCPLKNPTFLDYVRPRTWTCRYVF
Procedure, shortened: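 ACAT enzyme from rat adrenal homogenate in 0.2 M KH2PO4 buffer pH 7.4, 1000g 15 min 5 °C supernatant (microsomal fraction). Supernatant + BSA (50 mg/mL) + compound at final 5.2 μg/mL + buffer preincubated 10 min 37 °C; [14C]oleoyl-CoA (0.4 μCi) added, 30 min 37 °C. Lipids extracted, TLC; cholesteryl ester zone counted. Mean % inhibition vs no-compound control; Student's t test.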

Rattus norvegicus [2] = experiment: In vivo Triglyceride lowering activity at dose as 0.03 % of the diet.; type: functional
Procedure, shortened: (§1)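 Male CFE or CD-1 Sprague-Dawley rats, 140-150 g; 8 per control group, 4 per test group. Compound mixed into ground chow (w/w) via MeOH-CHCl3 (1:3) solution, solvent evaporated; controls got solvent-treated chow. Fed ad libitum 5 days, food intake monitored, killed fed and bled. Serum sterols and triglycerides by adapted autoanalyzer methods; mean percent of control, Student's t test.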

Rattus norvegicus [3] = experiment: In vivo Sterol lowering activity at dose as 0.03 % of the diet.; type: functional; procedure, shortened: as §1
Rattus norvegicus [4] = experiment: In vivo Sterol lowering activity at dose as 0.10 % of the diet.; type: functional; procedure, shortened: as §1
Rattus norvegicus [5] = experiment: In vivo triglyceride lowering activity, dosed at 0.01 % of the diet.; type: functional; procedure, shortened: as §1
Rattus norvegicus [6] = experiment: In vivo triglyceride lowering activity dosed at 0.10 % of the diet; type: functional; procedure, shortened: as §1
Rattus norvegicus [7] = experiment: In vivo Sterol lowering activity at dose as 0.01 % of the diet.; type: functional; procedure, shortened: as §1
Rattus norvegicus [8] = experiment: In vivo triglyceride lowering activity, dosed at 0.03 % of the diet; type: functional; procedure, shortened: as §1
Rattus norvegicus [9] = experiment: In vivo sterol lowering activity dosed at 0.10 % of the diet; type: functional; procedure, shortened: as §1
Rattus norvegicus [10] = experiment: In vivo Triglyceride lowering activity at dose as 0.01 % of the diet; type: functional; procedure, shortened: as §1
Rattus norvegicus [11] = experiment: In vivo Sterol lowering activity at dose as 0.05 % of the diet; type: functional; procedure, shortened: as §1
Rattus norvegicus [12] = experiment: In vivo triglyceride lowering activity dosed at 0.05 % of the diet; type: functional; procedure, shortened: as §1

Row | Structure (SMILES) | inhibition [1] [%] | Diet (Rattus norvegicus [2]) [%] | serum sterol level, percent of control (Rattus norvegicus [3]) [%] | serum sterol, percent of control (Rattus norvegicus [4]) [%] | Diet (Rattus norvegicus [5]) [%] | serum triglycerides, percent of control (Rattus norvegicus [6]) [%] | serum sterol, percent of control (Rattus norvegicus [7]) [%] | serum triglycerides, percent of control (Rattus norvegicus [8]) [%] | serum sterol, percent of control (Rattus norvegicus [9]) [%] | Diet (Rattus norvegicus [10]) [%] | Diet (Rattus norvegicus [4]) [%] | Diet (Rattus norvegicus [11]) [%] | Diet (Rattus norvegicus [12]) [%]
1 | CCOC(=O)c1ccc(NCCCc2ccccc2N)cc1 | 43 | 97 | 96 | 98 | 83 | 69 | 103 | – | – | – | – | – | –
2 | O=C(O)c1ccc(C(=O)O)c(NCCCc2ccc(Cl)cc2)c1 | 0 | – | 100 | 103 | 72 | 51 | 102 | 57 | – | – | – | – | –
3 | O=C(O)c1ccc(NCCCc2cccc(Br)c2)cc1 | 18 | – | 91 | – | – | 60 | 92 | 67 | 80 | 63 | – | – | –
4 | CCOC(=O)c1ccc(NCc2cccs2)cc1 | 44 | 78 | 98 | – | 94 | – | 104 | – | – | – | – | – | –
5 | Cc1ccc(CCCNc2ccc(C(=O)O)cc2)cc1 | 49 | – | 98 | 110 | – | 50 | 90 | 54 | – | 63 | – | – | –
6 | CCOC(=O)c1ccc(NCCCc2ccc(C)cc2)cc1 | 31 | – | 103 | – | – | 68 | 127 | 54 | 122 | 72 | – | – | –
7 | O=C(O)c1ccc(NCCCc2cccc(F)c2)cc1 | 18 | – | 97 | – | – | 35 | 94 | 61 | – | 53 | 90 | – | –
8 | CC(C(=O)O)c1ccc(NCCCc2ccc(Cl)cc2)cc1 (configuration not stated) | 14 | – | 96 | – | – | 33 | 94 | 63 | 62 | 63 | – | – | –
9 | CCOC(=O)c1ccc(NCCCc2ccc(OC)cc2)cc1 | 54 | – | 90 | – | 82 | 60 | 97 | 59 | 86 | – | – | – | –
10 | CCOC(=O)c1ccc(NC/C=C/c2ccc(Cl)cc2)cc1 | 23 | – | 100 | 78 | – | 46 | 93 | 45 | – | 64 | – | – | –
11 | CCOC(=O)c1ccc(NCc2ccc(Cl)cc2)cc1 | 33 | – | 86 | – | 78 | 50 | 94 | 53 | 84 | – | – | – | –
12 | CCOC(=O)c1cccc(NCCCc2ccc(Cl)cc2)c1 | 50 | – | 93 | 96 | – | 59 | 96 | 62 | – | 75 | – | – | –
13 | O=C(O)c1ccc(NC/C=C/c2ccc(Cl)cc2)cc1 | 26 | – | 92 | 90 | 95 | 54 | 83 | 48 | – | – | – | – | –
14 | O=C(O)c1cccc(NCCCc2ccc(Cl)cc2)c1 | 0 | 93 | 89 | 92 | 80 | 37 | 103 | – | – | – | – | – | –
15 | CCOC(=O)C(C)c1ccc(NCCCc2ccc(Cl)cc2)cc1 (configuration not stated) | 85 | – | 89 | 75 | – | 42 | 86 | 48 | – | 57 | – | – | –
16 | O=C(O)c1ccc(NCCCCCCc2ccco2)cc1 | 21 | 61 | 87 | – | 67 | 51 | 91 | – | 86 | – | – | – | –
17 | O=C(O)c1ccc(NCCc2ccc(Cl)cc2)cc1 | 6 | 91 | 90 | 105 | 114 | 67 | 106 | – | – | – | – | – | –
18 | O=C(O)c1ccc(NCCCc2ccc(Cl)c(Cl)c2)cc1 | 19 | – | 89 | – | 79 | 63 | 96 | 70 | 73 | – | – | – | –
19 | O=C(O)c1ccc(NCCCCCCCc2ccccc2)cc1 | 14 | – | – | – | – | <71 | – | – | 91 | – | – | 96 | <61
20 | O=[N+]([O-])c1ccc(CCCNc2ccccc2)cc1 | 46 | – | 88 | 87 | 90 | 49 | 90 | 61 | – | – | – | – | –
21 | O=C(O)c1ccc(NCCCc2ccccc2[N+](=O)[O-])cc1 | 2 | 103 | 83 | – | 84 | 77 | 88 | – | 83 | – | – | – | –
22 | CCOC(=O)c1ccc(NCCCCCCc2ccco2)cc1 | 37 | – | 103 | 90 | – | 60 | 95 | 64 | – | 68 | – | – | –
23 | O=C(O)Cc1ccc(NCCCc2ccc(Cl)cc2)cc1 | 9 | 95 | 85 | 82 | 111 | 61 | 83 | – | – | – | – | – | –
24 | CCOC(=O)c1ccc(NCCCCCCc2ccc(Cl)cc2)cc1 | 30 | – | 95 | 85 | – | 50 | 99 | 68 | – | 73 | – | – | –
25 | CCOC(=O)c1ccc(NCCCc2ccc(Cl)c(Cl)c2)cc1 | 43 | 98 | 98 | 90 | 90 | 66 | 86 | – | – | – | – | – | –
26 | CCOC(=O)c1ccc(NCCCc2cccc(Cl)c2)cc1 | 79 | – | 88 | – | – | 56 | 93 | 65 | 80 | 65 | – | – | –
27 | CCOC(=O)c1ccc(NCCCc2cccc(F)c2)cc1 | 50 | – | 88 | – | – | 37 | 91 | 55 | 77 | 78 | – | – | –
28 | O=C(O)c1ccc(NCCCCCC(O)c2ccc(Cl)cc2)cc1 (configuration not stated) | 30 | 90 | 100 | 86 | 85 | 72 | 100 | – | – | – | – | – | –
